ChEMBL document CHEMBL1137711, “Design, synthesis, structure-activity relationship and antibacterial activity series of novel imidazo fused quinolone carboxamides” (2009)
≈ marks a conversion by molar mass, not a printed value. Calls of active or inactive are those of the source. No cut-off for these calls is given here.

Legend:
Format in all cases: functional
[1] = tested on: Klebsiella aerogenes; test: Antibacterial activity against Klebsiella aerogenes after 24 hrs by broth dilution method
How it was run: (§1)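 MIC by broth dilution (NCCLS 1982) in nutrient broth, test compound serially diluted across tubes 1–9. Each tube receives 0.5 ml overnight culture. Incubation 37 °C for 24 h, then turbidity read. DMSO as negative control, ciprofloxacin as reference.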

[2] = tested on: Lysinibacillus sphaericus; test: Antibacterial activity against Bacillus sphaericus after 24 hrs by broth dilution method
How it was run: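 Broth dilution per NCCLS 1982: test agent serially diluted across tubes 1–9 of sterile nutrient broth; 0.5 ml overnight culture added to each tube; incubated at 37 °C for 24 h, then turbidity read to give the minimum inhibitory concentration. DMSO served as negative control; ciprofloxacin run alongside.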

[3] = tested on: Staphylococcus aureus; test: Antibacterial activity against Staphylococcus aureus after 24 hrs by broth dilution method; how it was run: as §1
[4] = tested on: Pseudomonas aeruginosa; test: Antibacterial activity against Pseudomonas aeruginosa after 24 hrs by broth dilution method; how it was run: as §1
[5] = tested on: Bacillus subtilis; test: Antibacterial activity against Bacillus subtilis after 24 hrs by broth dilution method; how it was run: as §1
[6] = tested on: Chromobacterium violaceum; test: Antibacterial activity against Chromobacterium violaceum after 24 hrs by broth dilution method; how it was run: as §1

Q: Which results are given for `CNC(=O)c1cn2c(-c3ccc(OC)cc3)nc3c(NC)c(F)cc(c1=O)c32`?
A: MIC [1]: inactive; MIC [2]: 12.5 µg/mL (≈ 32.9 µM); MIC [3]: 25 µg/mL (≈ 65.7 µM); MIC [4]: 6.25 µg/mL (≈ 16.4 µM); MIC [5]: 12.5 µg/mL (≈ 32.9 µM); MIC [6]: 25 µg/mL (≈ 65.7 µM)

Q: How did the MIC [1] turn out when `CNC(=O)c1cn2c(-c3ccc(F)cc3)nc3c(NC)c(F)cc(c1=O)c32` was run?
A: inactive

Q: What about the MIC [2] of the same molecule?
A: 25 µg/mL (≈ 67.9 µM)

Q: And the MIC [3]?
A: 25 µg/mL (≈ 67.9 µM)

Q: What about the MIC [4] of the same molecule?
A: 25 µg/mL (≈ 67.9 µM)

Q: And the MIC [5]?
A: 25 µg/mL (≈ 67.9 µM)

Q: And the MIC [6]?
A: 6.25 µg/mL (≈ 17 µM)

Q: Which MIC [1] does the source give for `CNC(=O)c1cn2c(-c3ccc(Cl)cc3)nc3c(NC)c(F)cc(c1=O)c32` here?
A: inactive

Q: And the MIC [2]?
A: 25 µg/mL (≈ 65 µM)

Q: And the MIC [3]?
A: 25 µg/mL (≈ 65 µM)

Q: And the MIC [4]?
A: 25 µg/mL (≈ 65 µM)

Q: What about the MIC [5] of the same molecule?
A: 25 µg/mL (≈ 65 µM)

Q: And the MIC [6]?
A: 6.25 µg/mL (≈ 16.2 µM)

Q: How did the MIC [1] turn out when `CCCCc1nc2c3c(cc(F)c2n1C)c(=O)c(C(=O)NC)cn3CC` was run?
A: 25 µg/mL (≈ 69.8 µM)

Q: And the MIC [2]?
A: inactive

Q: What about the MIC [3] of the same molecule?
A: inactive

Q: What about the MIC [4] of the same molecule?
A: 12.5 µg/mL (≈ 34.9 µM)

Q: And the MIC [5]?
A: inactive

Q: And the MIC [6]?
A: 25 µg/mL (≈ 69.8 µM)

Q: What does the source list for `CNC(=O)c1cn2c(-c3ccc(O)cc3)nc3c(NC)c(F)cc(c1=O)c32`?
A: MIC [1]: inactive; MIC [2]: 25 µg/mL (≈ 68.2 µM); MIC [3]: 25 µg/mL (≈ 68.2 µM); MIC [4]: inactive; MIC [5]: 12.5 µg/mL (≈ 34.1 µM); MIC [6]: 25 µg/mL (≈ 68.2 µM)

Q: For `CNC(=O)c1cn2c(-c3ccccc3)nc3c(NC)c(F)cc(c1=O)c32`, which MIC [1] is on record?
A: inactive

Q: And the MIC [2]?
A: 25 µg/mL (≈ 71.4 µM)

Q: What about the MIC [3] of the same molecule?
A: 6.25 µg/mL (≈ 17.8 µM)

Q: And the MIC [4]?
A: 12.5 µg/mL (≈ 35.7 µM)

Q: And the MIC [5]?
A: 12.5 µg/mL (≈ 35.7 µM)

Q: What about the MIC [6] of the same molecule?
A: 12.5 µg/mL (≈ 35.7 µM)

Q: For `CCCc1nc2c3c(cc(F)c2n1C)c(=O)c(C(=O)NC)cn3CC`, which MIC [1] is on record?
A: 12.5 µg/mL (≈ 36.3 µM)

Q: And the MIC [2]?
A: 50 µg/mL (≈ 145 µM)

Q: And the MIC [3]?
A: 25 µg/mL (≈ 72.6 µM)

Q: What about the MIC [4] of the same molecule?
A: 25 µg/mL (≈ 72.6 µM)

Q: What about the MIC [5] of the same molecule?
A: 12.5 µg/mL (≈ 36.3 µM)

Q: And the MIC [6]?
A: 25 µg/mL (≈ 72.6 µM)

Q: Which MIC [1] does the source give for `CCCCCCc1nc2c3c(cc(F)c2n1C)c(=O)c(C(=O)NC)cn3CC` here?
A: 50 µg/mL (≈ 129 µM)

Q: What about the MIC [2] of the same molecule?
A: inactive

Q: And the MIC [3]?
A: inactive

Q: What about the MIC [4] of the same molecule?
A: 50 µg/mL (≈ 129 µM)

Q: And the MIC [5]?
A: inactive

Q: What about the MIC [6] of the same molecule?
A: 25 µg/mL (≈ 64.7 µM)

Q: `CNC(=O)c1cn2c(-c3ccc(C)cc3)nc3c(NC)c(F)cc(c1=O)c32` was tested. Which MIC [1] did it give?
A: inactive

Q: And the MIC [2]?
A: 12.5 µg/mL (≈ 34.3 µM)

Q: What about the MIC [3] of the same molecule?
A: 12.5 µg/mL (≈ 34.3 µM)

Q: What about the MIC [4] of the same molecule?
A: 6.25 µg/mL (≈ 17.2 µM)

Q: What about the MIC [5] of the same molecule?
A: 25 µg/mL (≈ 68.6 µM)

Q: And the MIC [6]?
A: 6.25 µg/mL (≈ 17.2 µM)

Q: Which MIC [1] does the source give for `CNC(=O)c1cn2c(-c3ccco3)nc3c(NC)c(F)cc(c1=O)c32` here?
A: inactive

Q: What about the MIC [2] of the same molecule?
A: 25 µg/mL (≈ 73.5 µM)

Q: And the MIC [3]?
A: 6.25 µg/mL (≈ 18.4 µM)

Q: What about the MIC [4] of the same molecule?
A: 12.5 µg/mL (≈ 36.7 µM)

Q: And the MIC [5]?
A: 6.25 µg/mL (≈ 18.4 µM)

Q: What about the MIC [6] of the same molecule?
A: 6.25 µg/mL (≈ 18.4 µM)

Q: How did the MIC [1] turn out when `CCCCCc1nc2c3c(cc(F)c2n1C)c(=O)c(C(=O)NC)cn3CC` was run?
A: 12.5 µg/mL (≈ 33.6 µM)

Q: And the MIC [2]?
A: 50 µg/mL (≈ 134 µM)

Q: What about the MIC [3] of the same molecule?
A: 25 µg/mL (≈ 67.1 µM)

Q: And the MIC [4]?
A: 25 µg/mL (≈ 67.1 µM)

Q: And the MIC [5]?
A: 25 µg/mL (≈ 67.1 µM)

Q: What about the MIC [6] of the same molecule?
A: 25 µg/mL (≈ 67.1 µM)

Q: For `O=C(O)c1cn(C2CC2)c2cc(N3CCNCC3)c(F)cc2c1=O` [CIPROFLOXACIN], which MIC [1] is on record?
A: 0.78 µg/mL (≈ 2.35 µM)

Q: What about the MIC [2] of the same molecule?
A: 0.78 µg/mL (≈ 2.35 µM)

Q: What about the MIC [3] of the same molecule?
A: 0.39 µg/mL (≈ 1.18 µM)

Q: What about the MIC [4] of the same molecule?
A: 0.78 µg/mL (≈ 2.35 µM)

Q: And the MIC [5]?
A: 0.78 µg/mL (≈ 2.35 µM)

Q: And the MIC [6]?
A: 0.39 µg/mL (≈ 1.18 µM)

Q: Which results are given for `CCn1cc(C(=O)NC)c(=O)c2cc(F)c3c(nc(CC(C)C)n3C)c21`?
A: MIC [1]: 12.5 µg/mL (≈ 34.9 µM); MIC [2]: inactive; MIC [3]: inactive; MIC [4]: 25 µg/mL (≈ 69.8 µM); MIC [5]: inactive; MIC [6]: 25 µg/mL (≈ 69.8 µM)

Q: With `CCc1nc2c3c(cc(F)c2n1C)c(=O)c(C(=O)NC)cn3CC` as the molecule, how does the MIC [1] read?
A: inactive

Q: What about the MIC [2] of the same molecule?
A: inactive

Q: And the MIC [3]?
A: inactive

Q: What about the MIC [4] of the same molecule?
A: inactive

Q: And the MIC [5]?
A: inactive

Q: And the MIC [6]?
A: inactive

Q: For `CNC(=O)c1cn2c(-c3ccc([N+](=O)[O-])cc3)nc3c(NC)c(F)cc(c1=O)c32`, which MIC [1] is on record?
A: inactive

Q: And the MIC [2]?
A: 12.5 µg/mL (≈ 31.6 µM)

Q: What about the MIC [3] of the same molecule?
A: 12.5 µg/mL (≈ 31.6 µM)

Q: And the MIC [4]?
A: inactive

Q: And the MIC [5]?
A: 12.5 µg/mL (≈ 31.6 µM)

Q: What about the MIC [6] of the same molecule?
A: 25 µg/mL (≈ 63.2 µM)

Q: Which results are given for `CNC(=O)c1cn2c(-c3ccc(N(C)C)cc3)nc3c(NC)c(F)cc(c1=O)c32`?
A: MIC [1]: 25 µg/mL (≈ 63.5 µM); MIC [2]: 25 µg/mL (≈ 63.5 µM); MIC [3]: 12.5 µg/mL (≈ 31.8 µM); MIC [4]: 6.25 µg/mL (≈ 15.9 µM); MIC [5]: 25 µg/mL (≈ 63.5 µM); MIC [6]: 12.5 µg/mL (≈ 31.8 µM)

Q: `CCn1cc(C(=O)NC)c(=O)c2cc(F)c3c(nc(C(C)C)n3C)c21` was tested. Which MIC [1] did it give?
A: 50 µg/mL (≈ 145 µM)

Q: And the MIC [2]?
A: 25 µg/mL (≈ 72.6 µM)

Q: What about the MIC [3] of the same molecule?
A: 50 µg/mL (≈ 145 µM)

Q: And the MIC [4]?
A: 50 µg/mL (≈ 145 µM)

Q: And the MIC [5]?
A: 12.5 µg/mL (≈ 36.3 µM)

Q: And the MIC [6]?
A: 12.5 µg/mL (≈ 36.3 µM)
